Compound activity: PubChem BioAssay, several laboratories
Shown are actives, neighbours in structure and some others; about 2.9% of the full set was active somewhere.
H9c2 TAG inh = inhibitors of triacylglycerol accumulation, primary screen, cell-based, uHTS, fluorescence, H9c2 | 0.66% of 230,000 active | inhibition, % at 12.5 µM | H9c2 cells, Nile Red lipid (TAG) fluorescence; cells loaded with 200 µM oleic acid;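 active = pattern-corrected inhibition of lipid staining of at least 50% with the nuclear-stain viability signal not falling by more than 50%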;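 note: 0% = DMSO wells and 100% = triacsin C control wells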
MC4R antagonist = MC4R antagonists of cAMP signaling, primary screen, cell-based, TR-FRET, antagonist arm of biased-ligand search; Melanocortin receptor 4 (Homo sapiens), P32245; 0.48% of 360,000 active; inhibition, % at 6.5 µM; MC4R-expressing cells, MTII-stimulated cAMP, LANCE TR-FRET;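 active = inhibition above its plate's cutoff, the mean of tested wells on that plate plus 3 SD, cut at about 29% in these data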;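 note: 0% = Melanotan II alone and 100% = Melanotan II plus saturating MCL0020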
Target sequence (P32245 whole entry, looked up): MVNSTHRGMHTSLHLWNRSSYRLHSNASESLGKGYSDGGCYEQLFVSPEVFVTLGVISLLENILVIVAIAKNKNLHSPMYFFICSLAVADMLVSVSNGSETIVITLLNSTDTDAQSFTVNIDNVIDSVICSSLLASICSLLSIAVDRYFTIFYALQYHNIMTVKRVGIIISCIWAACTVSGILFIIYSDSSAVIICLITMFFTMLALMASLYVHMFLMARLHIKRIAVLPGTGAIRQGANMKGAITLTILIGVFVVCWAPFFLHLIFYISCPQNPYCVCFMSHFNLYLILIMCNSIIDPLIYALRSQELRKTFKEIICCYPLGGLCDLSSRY
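Assay system: human MC4R-expressing U2OS cells; reagent: Melanotan II stimulation of cells; dosing: 6.5 µM single dose; timing: compound 30 min, challenge 1 h, detection 1 h; signal: TR-FRET cAMP assay; replicates: one well per compound, no replicates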
Calb FLC = C. albicans growth inhibition with fluconazole, primary screen, CaCi-2 strain, Alamar Blue fluorescence | C. albicans CaCi-2 + fluconazole, 48 h | growth inhibition, % (test concentration not listed) | 0.57% of 300,000 active;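 active = growth inhibition above about 58% in most replicates, limit read from the data, passing the limit was not always enough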;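 note: all wells also contain fluconazole at 8 µg/ml as a sub-toxic cotreatment; 0% = median of DMSO wells and 100% = median of geldanamycin control wells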
MC4R barr agon = MC4R agonists recruiting beta-arrestin, primary screen, cell-based, luminescence, agonist arm of biased-ligand search. Melanocortin receptor 4 (Homo sapiens), P32245. U2OS MC4R beta-arrestin complementation; percent of melanotan II response, DMSO zero. activation, % at 8.9 µM. 0.98% of 360,000 active. AID 540308, 2011;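 active = activation above a per-plate cutoff, the mean activation of sample wells on that plate plus 3 SD, cut at about 8% in these data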
Efflux pump mplx = inhibitors of Candida efflux pumps in yeast, primary screen, S. cerevisiae, Nile Red, multiplex | S. cerevisiae Candida pump triplex | inhibition, % at 10 µM | 0.44% of 330,000 active;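 active = plate passing quality check with inhibition over a set limit, or well fluorescence over plate mean plus 4 SD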;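 note: Nile Red retained in pooled yeast measured as flow cytometry median fluorescence; 0% = buffer negative control and 100% = Enniatin B positive control; higher means more Nile Red kept so more efflux inhibition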
GalR3 antag = GalR3 antagonists in HEK293 cells, primary screen, cell-based, fluorescence readout. Galanin receptor type 3 (Homo sapiens), O60755. HEK293 GalR3-CNG cAMP membrane potential fluorescence; galR3 body fused to GalR1 C-terminus. inhibition, % at 3 µM. 0.44% of 360,000 active. AID 651719, 2012;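 active = inhibition above the screen-wide average plus 3 SD, cut at about 13% in these data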;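 note: forskolin and galanin both at EC90 stimulate the cells; cAMP rise reported by CNG channel membrane potential dye signal; 0% = forskolin plus galanin with DMSO and 100% = forskolin alone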
Target sequence (O60755 1-299 limits assumed): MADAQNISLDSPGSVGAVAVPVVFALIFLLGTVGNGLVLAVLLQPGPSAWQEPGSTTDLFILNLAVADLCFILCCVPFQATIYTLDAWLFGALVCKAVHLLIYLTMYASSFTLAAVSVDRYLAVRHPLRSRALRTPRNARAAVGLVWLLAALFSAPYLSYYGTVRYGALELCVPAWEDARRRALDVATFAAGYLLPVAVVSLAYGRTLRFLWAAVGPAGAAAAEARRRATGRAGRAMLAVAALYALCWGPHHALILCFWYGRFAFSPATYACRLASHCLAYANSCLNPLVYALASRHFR
Yeast cmpd fluor = compound fluorescence in yeast efflux pump counter-screen; shares compounds with Efflux pump mplx; S. cerevisiae AD/pABC3, flow cytometry; fluorescence ratio to DMSO, % at 10 µM; 4% of 1,700 active; AID 588517;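 active = fluorescence ratio to DMSO above its plate's cutoff, the plate mean ratio plus 5 SD, cut at about 210% in these data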;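 note: unstained yeast with no Nile Red so the signal is compound autofluorescence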
CaMdr1 efflux inh = inhibitors of Candida albicans Mdr1 efflux, confirmation, flow cytometry, singleplex, Cherry Pick1 set. shares compounds with Efflux pump mplx. S. cerevisiae AD/CaMDR1, Nile Red efflux. inhibition, % at 10 µM. 1% of 1,700 active; in the data active = inhibition above about 26%;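 note: 0% = DMSO vehicle and 100% = reference inhibitor; higher means more Nile Red retained so more efflux inhibition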
CaCdr2 efflux inh = inhibitors of Candida albicans Cdr2 efflux pump, confirmation, S. cerevisiae AD/CaCDR2, flow cytometry, cherry pick 1, singleplex. shares compounds with Efflux pump mplx. 4% of 1,700 active. Nile Red retention ratio vs DMSO, % at 10 µM. Nile Red retention. AID 588520, 2011; in the data active = Nile Red retention ratio vs DMSO above about 190%;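 note: higher ratio means more blocking of Cdr2 efflux of the dye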
CaCdr1 efflux inh = inhibitors of Candida albicans Cdr1 efflux pump, confirmation, S. cerevisiae AD/CaCDR1, flow cytometry, cherry pick 1, singleplex. shares compounds with Efflux pump mplx. inhibition, % at 10 µM. AID 588522, 2011. 1% of 1,700 active. Nile Red efflux;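 active = inhibition above the screen-wide mean plus twice its standard deviation, cut at about 32% in these data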
* hit, by the source's call; / = not tested or not shown; + = active, no number.

SMILES	H9c2 TAG inh	MC4R antagonist	Calb FLC	MC4R barr agon	Efflux pump mplx	GalR3 antag	Yeast cmpd fluor	CaMdr1 efflux inh	CaCdr2 efflux inh	CaCdr1 efflux inh
COc1cccc(C(NC(C)=O)c2nc(-c3cccc(C(=O)O)c3)cs2)c1 (configuration not stated)	-5	22	/	-1	/	-4	/	/	/	/
O=C(NC1CCCc2ccccc21)c1cncc(Br)c1 (configuration not stated)	-19	-1	2	2	3.4*	0	96	0	92	0
CCOC(=O)Cn1c(-c2ccccc2)cc(SC)c(C#N)c1=O	/	-6	1	0	0	-13	/	/	/	/
N#Cc1c(-c2ccccc2)cc(-c2cccs2)nc1SCC(=O)O	/	4	5	1	1.3*	-11	114	0	87	0
O=C(CCS(=O)(=O)c1ccccc1F)Nc1ccc(N2CCN(Cc3ccccc3)CC2)cc1	-4	0	/	-1	1.9*	0	109	0	89	0
CCOc1ccccc1NC(=O)N1CCC(C(=O)c2ccc(F)cc2)CC1	49	-2	-23	-2	0	-6	/	/	/	/
CC(C)(C)S(=O)N1C[C@H]2CC(=O)C(CCO)=C2[C@@H]1CCO (some centres not stated)	/	/	/	/	/	2	/	/	/	/
C#CC[N+](C)(C)CCCCCCCCCCCC	-20	16	79*	-2	1.0*	4	100	0	495*	0
O=C(COC(=O)CSc1ccc2ccccc2c1)NC1CCCC1	/	-3	-8	-3	25*	-4	115	0	108	0
CC(C)[C@H](NC(=O)C1CC1)C(=O)N1CCC[C@H]1C(=O)NCCc1ccccc1Cl	/	/	/	/	/	-4	/	/	/	/
Cn1cnc([N+](=O)[O-])c1Oc1cccc2ccccc12	/	-1	-6	1	1.1*	3	103	0	114	0
O=C(COC(=O)c1ccccc1Br)NCCN1C(=O)CSC1=O	3	0	7	1	1.1*	-8	99	0	93	0
CCC(O)c1cnc(OCc2ccccc2)nc1OCc1ccccc1 (configuration not stated)	8	5	/	-1	/	-2	/	/	/	/
S=c1[nH]nc(-c2cccnc2)n1/N=C/c1ccc(Br)s1	/	11	-3	0	8.0*	5	83	0	93	0
COc1ccccc1-c1nc(C(N)=O)c2[nH]c(=O)n(-c3cccc(C)c3)c2n1	-5	3	11	-1	0.4*	-3	104	1	112	1
CCCCc1c(-c2ccccc2OC)ncn1Cc1cc(F)cc(F)c1	/	/	/	/	/	-7	/	/	/	/
Cc1ccc(-c2ccc(/C=N/NC(=S)Nc3ccccc3)o2)cc1[N+](=O)[O-]	/	1	7	-2	0	3	/	/	/	/
COCCNC(=O)/C(C#N)=C/C(C)=C/c1ccccc1	/	1	7	0	17*	-5	99	0	102	0
COC(=O)c1ccc(CNC(=O)COC(=O)CCC2CCCC2)cc1	/	2	-10	-1	17*	-5	115	0	114	0
CN(C)C(=O)c1ccc(Cc2cn(C)c3ccccc23)nc1	6	5	/	1	/	-4	/	/	/	/
CCOC(=O)C(Cc1ccc(O)c([N+](=O)[O-])c1)N1C(=O)c2ccccc2C1=O (configuration not stated)	3	10	/	-1	/	-6	/	/	/	/
CCOC(=O)CSc1nc(N)c(C#N)c(-c2cccs2)c1C#N	13	4	11	-1	0	-4	/	/	/	/
CC1CC(C)CN(S(=O)(=O)c2ccc(C(=O)OCC(=O)NCCN3C(=O)CSC3=O)cc2)C1 (configuration not stated)	4	0	-9	0	0	-5	/	/	/	/
COc1ccc(NC(=O)C(NC(=O)c2ccc(C)cc2)c2ccccc2)cc1 (configuration not stated)	-7	7	2	-1	0.3*	-2	100	0	112	0
CC1CC(=O)N(CC(=O)Nc2ccc3c(c2)OCO3)c2ccccc2S1 (configuration not stated)	/	6	-11	0	0	-5	80	0	89	0
SMILES	H9c2 TAG inh	MC4R antagonist	Calb FLC	MC4R barr agon	Efflux pump mplx	GalR3 antag	Yeast cmpd fluor	CaMdr1 efflux inh	CaCdr2 efflux inh	CaCdr1 efflux inh
C[C@H]1CN([C@@H](C)CO)C(=O)CCCn2cc(nn2)CO[C@@H]1CN(C)S(=O)(=O)c1ccc(Oc2ccccc2)nc1	-1	-2	/	1	/	-4	/	/	/	/
CCNC(=O)N1CCN(c2ccc(N3CCN(C(=O)NCC)[C@@H](C)C3)c(C)c2)[C@@H](C)C1	/	/	/	/	/	-6	/	/	/	/
COc1ccc(S(=O)(=O)N(C)C[C@H]2Oc3c(NC(=O)NC4CCCCC4)cccc3C(=O)N([C@H](C)CO)C[C@@H]2C)cc1	-3	3	/	-1	131*	-6	127	28*	97	17
COc1cc(/C=C2\SC(=S)N(NC(=O)c3cccnc3)C2=O)ccc1O	-21	-16	-9	-2	0	-8	103	0	107	0
O=C1c2cccc3c([N+](=O)[O-])ccc(c23)C(=O)N1c1ccccn1	31	-5	7	-2	0.7*	-6	149	1	139	1
COc1ccc(CCN2C(=O)c3ccccc3C2c2nnnn2Cc2ccccc2)cc1OC (configuration not stated)	/	/	/	/	/	-2	/	/	/	/
